Compound activity as filed in PubChem.
Most compounds without a hit are left out; they make up all but 4.9% or so of the library.
STAT3 inh – STAT3 signaling inhibition; inhibition, % at 5.5 µM; actives 0.89% (n = 190,000); AID 862; U3A cells, IL-6 STAT3-luciferase reporter, luminescence; host cell line lacks STAT1;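 active = inhibition above the mean inhibition across all screened compounds plus 3 SD, cut at about 44% in these data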
STAT3 activator – increases IL-6 driven STAT3 reporter signal; U3A cells, IL-6 STAT3-luciferase reporter, luminescence; 100% = signal with IL-6 EC80 alone; activation (% of control), % at 5.6 µM; actives 0.91% (n = 190,000);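 active = activation above the screen-wide mean of compound activation plus 3 SD, cut at about 130% in these data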
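Assay system – human STAT1-deficient U3A cells with stable STAT3-luciferase reporter · Also added – IL-6 (33 ng/mL) · Schedule – compound 1 h, then IL-6 6 h at 37 °C · Technique – reporter luminescence signal · Evaluation – % activation versus median of IL-6-stimulated wells · Benchmarks – IL-6-only wells as 100% reference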
STAT1 activator – activators of IFN-gamma induced STAT1 signaling; NIH 3T3 STAT1-luciferase reporter, luminescence; 100% = IFN-gamma alone, no compound; activation (% of control), % at 5.5 µM; actives 2.6% (n = 200,000);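 active = activation above the screen-wide mean activation plus 3 SD, cut at about 130% in these data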
STAT1 blocker – inhibitors of IFN-gamma induced STAT1 signaling. NIH 3T3 STAT1-luciferase reporter, luminescence. inhibition, % at 5.5 µM. actives 0.35% (n = 200,000). AID 920;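 active = inhibition above a set limit, the mean inhibition across all tested compounds plus 3 SD, cut at about 34% in these data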
APP 5'UTR act – APP 5'UTR luciferase reporter activation; activation, % at 2 µM; AID 1276; SH-SY5Y APP 5'UTR luciferase reporter, luminescence; zero percent = DMSO vehicle wells; actives 1% (n = 190,000);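 active = activation above a set limit, based on mean plus 3 SD of controls, cut at about 140% in these data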
NF-kB neuron act – raises NF-kB expression in human neuronal cells; NF-kB reporter expression; hits give high values; fold change at 12.5 µM; actives 1.6% (n = 190,000); in the data active = fold change above about 3.3
Each line names hits and unclear results; the compound was inactive in the other large screens.

Nc1nc(-c2c[nH]c3ccccc23)cs1	none
Cc1ccc(N(C(=O)CS(=O)CC(=O)Nc2ccc(F)cc2)C(C(=O)NC2CCCCC2)c2ccco2)cc1 (configuration not stated)	none
CCOC(=O)c1sc(=NC(=O)/C=C/c2ccccc2)n(C)c1C	none
O=C(/C=C/c1ccc(F)cc1)NCCC1=CCCCC1	none
COc1cc(/C=N/Nc2nn3cnnc3c3ccccc23)ccc1O	STAT3 inh 57.5, STAT1 blocker 36.2
COc1ccc(C(C)=O)cc1COC(=O)c1cccnc1SC	NF-kB neuron act 3.9
O=C(CSCc1ccc(Br)cc1)N1CCCC1	none
COc1cc(SC)ccc1C(=O)Nc1ccc(C)cc1	STAT1 activator 146.3, APP 5'UTR act 184.2, NF-kB neuron act 6.57
c1ccc(-c2cnc(-c3cccnc3)o2)cc1	STAT1 activator 135
Cn1c(-c2ccc(Cl)cc2)cnc1N	none
CCOC(=O)C(=CNc1cc(C)ccn1)C(=O)OCC	none
O=C(COC(=O)c1ccccc1Cc1ccccc1)Nc1ccc(SC(F)F)cc1	STAT1 activator 132.0
O=C(Nc1ccc2c(c1)OCCO2)c1ccccn1	STAT3 inh 70, STAT1 blocker 47
O=C(CSc1nnnn1-c1ccccc1)Nc1nc(-c2ccccc2)ns1	none
CC12CCC(C(=O)Nc3nc4ccc(Br)cc4s3)(OC1=O)C2(C)C (configuration not stated)	STAT1 activator 138
C(=C\c1ccccc1)/C=N/N1CCN(c2ccccn2)CC1	STAT1 activator 132
CCOC(=O)/C(C#N)=C/c1cc(C)n(-c2ccc(C)cc2)c1C	STAT1 activator 148
CC(C)c1cc(C(=O)Nc2cc(Br)ccc2O)no1	NF-kB neuron act 7.5
Cc1cc(C(=O)COC(=O)c2ccccc2O)c(C)n1Cc1cccs1	STAT3 inh 104, STAT1 blocker 75
COc1ccc(NC(=O)c2cccnc2Nc2ccc(OC)cc2)cc1	none
O=C(c1cc2ccccc2oc1=O)N1CCN(Cc2ccc3c(c2)OCO3)CC1	none
OCCN(/C=N/c1nc(-c2ccc(Br)cc2)cs1)CCO	none
c1ccc(-c2ccc(-c3csnn3)cc2)cc1	STAT1 activator 132
NS(=O)(=O)c1ccc(CNC(=O)c2scc3c2CCCC3)cc1	none
Nc1ccccc1Nc1cccc(C(F)(F)F)c1	STAT1 activator 129
CC1(C)CC(=O)c2cn3nc(C(F)(F)F)nc3nc2C1	none
C=C(CC1([C@@H](NP(=O)(c2ccccc2)c2ccccc2)[C@H]2C[C@@H]2CCCC)CC1)c1ccccc1	none
O=c1c(Br)c(N2CCCC2)cnn1-c1ccccc1	STAT1 activator 143
Clc1ccc(-c2nnc(CCc3ccccc3)o2)c(Cl)c1	STAT1 activator 137
Cc1c(/C(O)=C2/C(=O)C(=O)N(Cc3cccnc3)C2c2ccccn2)cnn1-c1ccccc1 (configuration not stated)	STAT3 inh 63.7, STAT1 blocker 54.6
N#CC(Sc1ccccn1)c1ccc(Cl)cc1Cl (configuration not stated)	none
COc1cccc(C2=NOC(C(=O)N3CCOCC3)C2)c1 (configuration not stated)	STAT1 activator 133
COc1cc2[nH]c3c(=O)n4c(nc3c2cc1OC)SCCC4	STAT3 inh 77, STAT1 blocker 48
O=C(Cc1ccccc1)Nc1ccc2c(c1)CCC2	STAT1 activator 133
CC(O)C(O)C(O)C(O)/C=N/NC(=O)c1ccccc1 (configuration not stated)	STAT1 activator 128.8
COc1ccccc1-c1nc2s/c(=C\c3cccs3)c(=O)n2n1	none
COc1ccc(-c2cc(=Nc3ccc(C(=O)O)cc3)c3cc(C)ccc3o2)cc1	APP 5'UTR act 209
O=C(CC1Nc2ccccc2NC1=O)NCCc1ccccc1 (configuration not stated)	none
Cc1cc(NC(=S)NC(=O)C2CC2)ccc1Br	STAT1 activator 139
O=[N+]([O-])c1ccc2nc(/C=C/c3ccc(Cl)cc3)[nH]c2c1	APP 5'UTR act 136
Cc1ccc(OC(=O)c2cccc(C(=O)Oc3ccc(C)cn3)n2)nc1	none
O=C(NCCCCc1ccccc1)c1ccccc1	none
